Converted amounts (≈) assume the structure as drawn. The source made the active and inactive calls. The calls are words filed in the database; no cut-off is given here.
Experiments:
Influenza A virus [1] = test: Antiviral activity against Influenza A virus H5N1 Vietnam/1203/2004H infected in MDCK cells; format: functional, organism-based; details: A/Viet Nam/1203/2004(H5N1)
Influenza B virus [2] = test: Antiviral activity against Influenza B virus Florida/4/2006 infected in MDCK cells; format: functional, cell-based; details: B/Florida/4/2006, MDCK
MDCK = test: Cytotoxicity against MDCK cells; format: cell-based; details: Canis lupus familiaris
Outline: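 Run in MDCK cells, two uninfected toxicity-control wells per compound concentration alongside the infected wells. Neutral red uptake in these wells is read spectrophotometrically to give an NR IC50. The wells are also examined microscopically against untreated normal cells for enlargement, granularity, rounding, detachment and similar changes. The IC50 from these observations is derived by regression analysis.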

Influenza A virus [3] = test: Antiviral activity against Influenza A virus H5N1 Vietnam/1203/2004H infected in MDCK cells at up to 100 uM; format: functional, organism-based; details: A/Viet Nam/1203/2004(H5N1)
Influenza B virus [4] = test: Antiviral activity against Influenza B virus Florida/4/2006 infected in MDCK cells at up to 100 uM; format: functional, cell-based; details: B/Florida/4/2006
Influenza A virus [5] = test: Antiviral activity against Influenza A virus H5N1 Vietnam/1203/2004H infected in MDCK cells assessed as increase of neutral red uptake; format: functional, organism-based; details: A/Viet Nam/1203/2004(H5N1)
Outline: (§1)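 Neutral red dye uptake read-out run in MDCK cells. Cells not damaged by virus take up more dye, which is measured on a microplate reader. The EC50 is derived from dye uptake.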

Influenza B virus [6] = test: Antiviral activity against Influenza B virus Florida/4/2006 infected in MDCK cells assessed as increase of neutral red uptake; format: functional, cell-based; details: B/Florida/4/2006, MDCK; outline: as §1
Influenza B virus [7] = test: Antiviral activity against Influenza B virus Florida/4/2006 infected in MDCK cells assessed as reduction of viral yeild; format: functional; details: B/Florida/4/2006, MDCK
Influenza B virus [8] = test: Antiviral activity against Influenza B virus Florida/4/2006 infected in MDCK cells assessed as reduction of virus-induced cytopathogenicity by confocal microscopic analysis; format: functional, cell-based; details: B/Florida/4/2006, MDCK
Influenza A virus [9] = test: Antiviral activity against Influenza A virus H5N1 Vietnam/1203/2004H infected in MDCK cells assessed as reduction of virus-induced cytopathogenicity by confocal microscopic analysis; format: functional, organism-based; details: A/Viet Nam/1203/2004(H5N1)
[10] = Selectivity index, IC50 for MDCK cells to EC50 for Influenza B virus Florida/4/2006 infected in MDCK cells assessed as increase of neutral red uptake; format: functional
Outline: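 Run in MDCK cells. Antiviral EC50 comes from neutral red uptake, since undamaged cells take up more dye, read on a microplate reader. Cytotoxicity uses neutral red in uninfected, compound-treated toxicity control wells run alongside, read spectrophotometrically to give NR IC50. SI = IC50/EC50.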

[11] = Selectivity index, IC50 for MDCK cells to EC90 for Influenza B virus Florida/4/2006 infected in MDCK cells assessed as reduction of viral yield; format: functional
Outline: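 Retest in MDCK cells of compounds active by neutral red, with virus yield reduction measured on the same plate as CPE inhibition. A known active drug is the parallel positive control. EC90 is the concentration lowering virus yield by 1 log10. SI is the ratio of cytotoxic IC50 to EC90.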

[12] = Selectivity index, IC50 for MDCK cells to EC50 for Influenza B virus Florida/4/2006 infected in MDCK cells assessed as reduction of virus-induced cytopathogenicity by confocal microscopic analysis; format: functional
Outline: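 CPE inhibition in MDCK cells, scored microscopically. At each concentration, two uninfected treated wells are examined for morphology changes against normal control cells: enlargement, granularity, ragged edges, filmy appearance, rounding or detachment. Cytotoxic IC50 is found by regression analysis. SI = IC50/EC50.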

Influenza A virus [13] = test: Antiviral activity against Influenza A virus H5N1 Vietnam/1203/2004H infected in MDCK cells assessed as reduction of viral yeild; format: functional; details: A/Viet Nam/1203/2004(H5N1)

With `CC(=O)O[C@]1(C)[C@@H](COC(=O)c2ccccc2)O[C@@H](n2cnc3c(Cl)ncnc32)[C@]1(C)F` the EC50 (Influenza A virus [1]) was > 100 µg/mL, the EC50 (Influenza B virus [2]) was > 100 µg/mL and the IC50 (MDCK) was > 100 µg/mL.
For `CC(=O)O[C@@]1(C)[C@@H](COC(=O)c2ccccc2)O[C@H](n2cnc3c(Cl)ncnc32)[C@]1(C)F`, the Activity (Influenza A virus [3]) was “inactive” and the Activity (Influenza B virus [4]) was “inactive”.
In the case of `CC(=O)O[C@@]1(C)[C@@H](COC(=O)c2ccccc2)O[C@H](n2cnc3c(O)ncnc32)[C@]1(C)F`, the Activity (Influenza A virus [3]) is reported as “inactive” and the Activity (Influenza B virus [4]) is reported as “inactive”.
In the case of `C[C@]1(O)[C@@H](CO)O[C@H](n2cnc3c(NC4CCC4)ncnc32)[C@]1(C)F`, the Activity (Influenza A virus [3]) is reported as “inactive” and the Activity (Influenza B virus [4]) is reported as “inactive”.
In the case of `CC(=O)O[C@]1(C)[C@@H](COC(=O)c2ccccc2)O[C@H](n2cnc3c(Cl)ncnc32)[C@]1(C)F`, the Activity (Influenza A virus [3]) is reported as “inactive” and the Activity (Influenza B virus [4]) is reported as “inactive”.
In the case of `CCOc1ncnc2c1ncn2[C@H]1O[C@H](CO)[C@](C)(O)[C@@]1(C)F`, the Activity (Influenza A virus [3]) is reported as “inactive” and the Activity (Influenza B virus [4]) is reported as “inactive”.
For `CN1CCN(c2ncnc3c2ncn3[C@H]2O[C@H](CO)[C@](C)(O)[C@@]2(C)F)CC1`, the Activity (Influenza A virus [3]) was “inactive” and the Activity (Influenza B virus [4]) was “inactive”.
For `C[C@]1(O)[C@@H](CO)O[C@H](n2cnc3c(NC4CC4)ncnc32)[C@]1(C)F`, the Activity (Influenza A virus [3]) was “inactive” and the Activity (Influenza B virus [4]) was “inactive”.
In the case of `CC(=O)O[C@@]1(C)[C@@H](COC(=O)c2ccccc2)O[C@@H](n2cnc3c(NCC4CC4)ncnc32)[C@]1(C)F`, the EC50 (Influenza A virus [1]) is reported as 32 µg/mL (≈ 64.3 µM), the EC50 (Influenza B virus [2]) is reported as 17 µg/mL (≈ 34.2 µM) and the IC50 (MDCK) is reported as > 100 µg/mL.
In the case of `C[C@]1(O)[C@@H](CO)O[C@H](n2cnc3c(O)ncnc32)[C@]1(C)F`, the Activity (Influenza A virus [3]) is reported as “inactive” and the Activity (Influenza B virus [4]) is reported as “inactive”.
In the case of `CC(=O)O[C@@]1(C)[C@@H](COC(=O)c2ccccc2)O[C@H](n2cnc3c(NCc4ccco4)ncnc32)[C@]1(C)F`, the Activity (Influenza A virus [3]) is reported as “inactive” and the Activity (Influenza B virus [4]) is reported as “inactive”.
With `CC(=O)O[C@@]1(C)[C@@H](COC(=O)c2ccccc2)O[C@@H](n2cnc3c(NC4CCC4)ncnc32)[C@]1(C)F` the EC50 (Influenza A virus [1]) was 23 µg/mL (≈ 46.2 µM), the EC50 (Influenza B virus [2]) was 27 µg/mL (≈ 54.3 µM) and the IC50 (MDCK) was > 100 µg/mL.
For `CC(=O)O[C@@]1(C)[C@@H](COC(=O)c2ccccc2)O[C@@H](n2cnc3c(N4CCN(C)CC4)ncnc32)[C@]1(C)F`, the EC50 (Influenza A virus [1]) was > 100 µg/mL, the EC50 (Influenza B virus [2]) was 42 µg/mL (≈ 79.8 µM) and the IC50 (MDCK) was > 100 µg/mL.
With `CC(=O)O[C@@]1(C)[C@@H](COC(=O)c2ccccc2)O[C@H](n2cnc3c(NC4CC4)ncnc32)[C@]1(C)F` the Activity (Influenza A virus [3]) was “inactive” and the Activity (Influenza B virus [4]) was “inactive”.
In the case of `CC(=O)O[C@@]1(C)[C@@H](COC(=O)c2ccccc2)O[C@H](n2cnc3c(NCC4CC4)ncnc32)[C@]1(C)F`, the Activity (Influenza A virus [3]) is reported as “inactive” and the Activity (Influenza B virus [4]) is reported as “inactive”.
With `CC(=O)O[C@@]1(C)[C@@H](COC(=O)c2ccccc2)O[C@@H](n2cnc3c(NCc4ccco4)ncnc32)[C@]1(C)F` the EC50 (Influenza A virus [1]) was 31 µg/mL (≈ 59.2 µM), the EC50 (Influenza B virus [2]) was 32 µg/mL (≈ 61.1 µM) and the IC50 (MDCK) was > 100 µg/mL.
In the case of `C[C@]1(O)[C@@H](CO)O[C@H](n2cnc3c(N4CCOCC4)ncnc32)[C@]1(C)F`, the Activity (Influenza A virus [3]) is reported as “inactive” and the Activity (Influenza B virus [4]) is reported as “inactive”.
For `CC(=O)O[C@@]1(C)[C@@H](COC(=O)c2ccccc2)O[C@H](n2cnc3c(NC4CCC4)ncnc32)[C@]1(C)F`, the Activity (Influenza A virus [3]) was “inactive” and the Activity (Influenza B virus [4]) was “inactive”.
In the case of `CC(=O)O[C@@]1(C)[C@@H](COC(=O)c2ccccc2)O[C@H](n2cnc3c(N4CCN(C)CC4)ncnc32)[C@]1(C)F`, the Activity (Influenza A virus [3]) is reported as “inactive” and the Activity (Influenza B virus [4]) is reported as “inactive”.
For `CC(=O)O[C@@]1(C)[C@@H](COC(=O)c2ccccc2)O[C@@H](n2cnc3c(O)ncnc32)[C@]1(C)F`, the EC50 (Influenza A virus [1]) was 33 µg/mL (≈ 74.3 µM), the EC50 (Influenza B virus [2]) was 65 µg/mL (≈ 146 µM) and the IC50 (MDCK) was > 100 µg/mL.
Work on `CC(=O)O[C@@]1(C)[C@@H](COC(=O)c2ccccc2)O[C@@H](n2cnc3c(Cl)ncnc32)[C@]1(C)F` yielded an EC50 (Influenza A virus [1]) of 7.1 µg/mL (≈ 15.3 µM), an EC50 (Influenza B virus [2]) of 3.7 µg/mL (≈ 7.99 µM) and an IC50 (MDCK) of 18 µg/mL (≈ 38.9 µM). For the same molecule, the EC50 (Influenza A virus [5]) was 1.76 µg/mL (≈ 3.8 µM), the EC50 (Influenza B virus [6]) was 1.2 µg/mL (≈ 2.59 µM) and the EC90 (Influenza B virus [7]) was 6.3 µg/mL (≈ 13.6 µM). For the same molecule, the EC50 (Influenza B virus [8]) was 1.2 µg/mL (≈ 2.59 µM), the EC50 (Influenza A virus [9]) was 1.26 µg/mL (≈ 2.72 µM) and the “Ratio IC50/EC50” value [10] was 15. For the same molecule, the “Ratio IC50/EC50” value [11] was 2.9, the “Ratio IC50/EC50” value [12] was 15 and the EC90 (Influenza A virus [13]) was 4.4 µg/mL (≈ 9.51 µM).
For `C[C@]1(F)[C@H](n2cnc3c(N)ncnc32)O[C@H](CO)[C@@]1(C)O`, the EC50 (Influenza A virus [1]) was > 100 µg/mL, the EC50 (Influenza B virus [2]) was > 100 µg/mL and the IC50 (MDCK) was > 100 µg/mL.
In the case of `C[C@]1(O)[C@@H](CO)O[C@H](n2cnc3c(NCc4ccc(F)cc4)ncnc32)[C@]1(C)F`, the Activity (Influenza A virus [3]) is reported as “inactive” and the Activity (Influenza B virus [4]) is reported as “inactive”.
With `C[C@]1(F)[C@@H](n2cnc3c(N)ncnc32)O[C@H](CO)[C@@]1(C)O` the Activity (Influenza A virus [3]) was “inactive” and the Activity (Influenza B virus [4]) was “inactive”.
With `CC(=O)O[C@@]1(C)[C@@H](COC(=O)c2ccccc2)O[C@@H](n2cnc3c(N4CCOCC4)ncnc32)[C@]1(C)F` the EC50 (Influenza A virus [1]) was 24 µg/mL (≈ 46.7 µM), the EC50 (Influenza B virus [2]) was 25 µg/mL (≈ 48.7 µM) and the IC50 (MDCK) was > 100 µg/mL.
In the case of `CC(=O)O[C@@]1(C)[C@@H](COC(=O)c2ccccc2)O[C@H](n2cnc3c(NCc4ccc(F)cc4)ncnc32)[C@]1(C)F`, the Activity (Influenza A virus [3]) is reported as “inactive” and the Activity (Influenza B virus [4]) is reported as “inactive”.
With `CCOc1ncnc2c1ncn2[C@H]1O[C@H](COC(=O)c2ccccc2)[C@](C)(OC(C)=O)[C@@]1(C)F` the Activity (Influenza A virus [3]) was “inactive” and the Activity (Influenza B virus [4]) was “inactive”.
For `CC(=O)O[C@@]1(C)[C@@H](COC(=O)c2ccccc2)O[C@@H](n2cnc3c(NC4CC4)ncnc32)[C@]1(C)F`, the EC50 (Influenza A virus [1]) was 50 µg/mL (≈ 103 µM), the EC50 (Influenza B virus [2]) was 20 µg/mL (≈ 41.4 µM) and the IC50 (MDCK) was > 100 µg/mL.
For `C[C@]1(O)[C@@H](CO)O[C@H](n2cnc3c(NCc4ccco4)ncnc32)[C@]1(C)F`, the Activity (Influenza A virus [3]) was “inactive” and the Activity (Influenza B virus [4]) was “inactive”.
In the case of `C[C@]1(O)[C@@H](CO)O[C@H](n2cnc3c(NCC4CC4)ncnc32)[C@]1(C)F`, the Activity (Influenza A virus [3]) is reported as “inactive” and the Activity (Influenza B virus [4]) is reported as “inactive”.
With `CC(=O)O[C@@]1(C)[C@@H](COC(=O)c2ccccc2)O[C@H](n2cnc3c(N4CCOCC4)ncnc32)[C@]1(C)F` the Activity (Influenza A virus [3]) was “inactive” and the Activity (Influenza B virus [4]) was “inactive”.
With `CCOc1ncnc2c1ncn2[C@@H]1O[C@H](COC(=O)c2ccccc2)[C@](C)(OC(C)=O)[C@@]1(C)F` the EC50 (Influenza A virus [1]) was 48 µg/mL (≈ 102 µM), the EC50 (Influenza B virus [2]) was > 100 µg/mL and the IC50 (MDCK) was > 100 µg/mL.
In the case of `CC(=O)O[C@@]1(C)[C@@H](COC(=O)c2ccccc2)O[C@@H](n2cnc3c(NCc4ccc(F)cc4)ncnc32)[C@]1(C)F`, the EC50 (Influenza A virus [1]) is reported as 32 µg/mL (≈ 58 µM), the EC50 (Influenza B virus [2]) is reported as 30 µg/mL (≈ 54.4 µM) and the IC50 (MDCK) is reported as 36 µg/mL (≈ 65.3 µM).

Source: ChEMBL document CHEMBL1221294, “Novel nucleosides as potent influenza viral inhibitors” (Bioorg Med Chem, 2010)
